Screening results from PubChem BioAssay.
Compounds with a hit are over-represented: about 1.7% of the library has one in this group of screens.
CXCR6 block: CXCR6 receptor inhibitors, primary screen, cell-based, beta-arrestin, luminescence, CHO-K1 PathHunter, 1536-well; AID 602244, 2012; 0.36% of 360,000 active; C-X-C chemokine receptor type 6 (Homo sapiens), O00574; inhibition, % at 20 µM; in the data active = inhibition above about 34%, passing the limit was not always enough;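 note: antagonist mode with CXCL16 agonist at 10 nM final; 0% = 10 nM CXCL16 with DMSO and 100% = unstimulated wells without agonist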
Beta2AR agonist: beta2AR agonists driving receptor internalization, primary screen, cell-based, FAP fluorogen, flow cytometry; Beta-2 adrenergic receptor (Homo sapiens), P07550; Am2.2-beta2AR cells; response, % (concentration not given with the values); 0.43% of 340,000 active; AID 504454, 2011;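 active = response above a set limit, near 3 SD of response in nonfluorescent compounds, cut at about 42% in these data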
Target sequence (P07550 whole entry, looked up): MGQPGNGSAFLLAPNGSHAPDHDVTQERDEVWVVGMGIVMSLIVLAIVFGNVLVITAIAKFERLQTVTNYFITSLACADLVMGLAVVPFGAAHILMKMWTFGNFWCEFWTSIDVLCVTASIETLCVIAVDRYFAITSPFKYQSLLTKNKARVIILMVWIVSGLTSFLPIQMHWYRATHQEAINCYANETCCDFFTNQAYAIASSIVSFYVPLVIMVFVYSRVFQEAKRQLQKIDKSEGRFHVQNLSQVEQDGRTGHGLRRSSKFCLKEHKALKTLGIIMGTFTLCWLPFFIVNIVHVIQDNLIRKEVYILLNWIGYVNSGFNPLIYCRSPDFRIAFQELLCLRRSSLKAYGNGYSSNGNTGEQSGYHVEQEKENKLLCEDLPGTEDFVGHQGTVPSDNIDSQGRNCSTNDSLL
CCR6 antagonist: CCR6 receptor antagonists, primary screen, cell-based, CHO-K1, luminescence, beta-arrestin, uHTS. C-C chemokine receptor type 6 (Homo sapiens), P51684. CHO-K1 CCR6 PathHunter beta-arrestin, CCL20-stimulated. inhibition, % at 20 µM. 0.49% of 340,000 active;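 active = compounds whose inhibition of the agonist-driven luminescence signal at 20 µM reaches about 50%, limit read from the data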;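 note: cells stimulated with CCL20 at 14 nM final; plate controls were DMSO with CCL20 for no effect and DMSO without agonist for full effect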
APJ ag: agonists of human apelin receptor APJ, primary screen, CHO-K1 cells, PathHunter beta-arrestin, luminescence; 0.11% of 330,000 active; 0% DMSO wells, 100% apelin; activation, % at 20 µM; P35414;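 active = activation more than six SD over the plate average, tested at 20 µM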;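 note: 0% = DMSO alone and 100% = apelin-13 at 10 nM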
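Assay system: engineered CHO-K1 APJ arrestin reporter cells; Amount: 1000 CHO-K1 reporter cells seeded per well; Dosing: one dose, 20 µM compound, 1% DMSO; Times: compound stimulation 90 min at 25 °C, detection 60 min; Measured by: luminescent beta-gal fragment complementation, chemiluminescent substrate; Read-out: APJ–arrestin association signal; Controls: DMSO vs Apelin-13 10 nM.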
PfG6PD inh: PfG6PD enzyme inhibitors, primary screen, biochemical, fluorescence intensity, uHTS. PfGluPho enzyme, NADPH resazurin-diaphorase fluorescence. 0.78% of 350,000 active. inhibition, % at 20 µM. glucose-6-phosphate dehydrogenase-6-phosphogluconolactonase (Plasmodium falciparum 3D7);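 active = inhibition reaching at least a set limit at 20 µM in the primary screen, cut at about 59% in these data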;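 note: 0% = DMSO wells with substrate and 100% = DMSO wells lacking glucose-6-phosphate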
APJ antag: antagonists of human apelin receptor APJ, primary screen, CHO-K1 cells, beta-arrestin complementation, luminescence. 0.32% of 330,000 active. P35414. inhibition, % at 20 µM;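 active = inhibition above about 40% at 20 µM, limit read from the data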;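 note: cells challenged with 10 nM apelin-13 agonist together with compound; plate controls were apelin-13 plus DMSO wells for no effect and DMSO wells lacking apelin-13 for full effect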
APJ ag conf: agonists of human apelin receptor APJ, confirmation, cell-based, single concentration, CHO-K1, beta-arrestin, luminescence. shares compounds with APJ ag. CHO-K1 APJ PathHunter beta-arrestin. activation, % at 20 µM. 10% of 310 active;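 active = activation above 40%, taking the highest of four retests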;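 note: plate controls were DMSO wells for no effect and apelin-13 at 10 nM for full effect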
* marks the source's active call; other numbers are inactive results; . = no result given.

SMILES | CXCR6 block | Beta2AR agonist | CCR6 antagonist | APJ ag | PfG6PD inh | APJ antag | APJ ag conf
CCOc1cccc(C(=O)Nc2ccc(NC(=O)c3cc4ccccc4o3)c(OC)c2)c1 | -1 | 13 | -11 | 20* | -11 | 5 | 20
COC(=O)c1cc(F)c(-n2cncn2)c(F)c1 | 0 | 11 | -11 | -5 | -8 | -4 | .
Cc1ccc(-c2nc3ccccc3nc2-c2ccccc2)cc1 | 4 | -7 | 13 | -1 | 0 | 19 | .
Cc1c2ccccc2c(C)c2c1ccc1ccccc12 | -19 | 3 | -16 | 41* | 32 | -27 | 20
CCn1c(CC(=O)Nc2ccc(C)c(Cl)c2)nnc1SCC(=O)Nc1nc(C)cs1 | -8 | -3 | 3 | 20* | 5 | -14 | 5
CN(C)c1nc(C=C(C#N)C#N)c(Cl)n1-c1ccc(F)cc1 | 9 | 52* | 7 | . | 7 | . | .
Cc1cc(C)nc(/N=C(\N)Nc2ccc(OCCC(C)C)cc2)n1 | -3 | 7 | -1 | 16* | 9 | -3 | 7
Clc1ccc(CN2CCc3c([nH]c4ccccc34)C2)cc1Cl | -3 | 19 | 14 | 85* | 19 | -14 | 3
Cc1c(C#N)c(O)n(C)c(=O)c1N=Nc1ccc(S(N)(=O)=O)cc1 | 25 | 6 | 52* | . | 28 | . | .
CCOC(=O)CSc1nc2ccc(Nc3nc(N4CCOCC4)nc(N4CCOCC4)n3)cc2s1 | -14 | 15 | -50 | 19* | 4 | -36 | 31
NC(=O)CC(NC(=O)c1cccc(Br)c1)c1ccc(N2CCC(Br)CC2)c([N+](=O)[O-])c1 (stereo unspecified) | -1 | -15 | 2 | 12 | 4 | -13 | .
CCCCN1C(=O)C(CC(=O)NC(c2ccccc2)c2ccccc2)CC(C(=O)N(C(C)C)C(C)C)=C1C (stereo unspecified) | 8 | . | . | . | -5 | . | .
COc1ccc(/C(N)=N/OC(=O)c2cccs2)cc1OC | -15 | 2 | -5 | 18* | 2 | -72 | 26
CCCCCCc1cc2cc(-c3nnc(-c4cc(OC)c(OC)c(OC)c4)o3)c(=O)oc2cc1O | . | . | -88 | 16* | 4 | -87 | 54*
COc1cc([N+](=O)[O-])cc(/C=N/NC(=O)C(C)Nc2cccc3ccccc23)c1O (stereo unspecified) | 56* | -3 | 48 | 0 | -21 | -50 | .
O=[N+]([O-])c1ccc(/C=N/n2c(COc3ccccc3)n[nH]c2=S)cc1 | 2 | 2 | 17 | 14* | 11 | -19 | 8
COCCNC(=O)c1cc2c(c(-c3cccc(C#Cc4ccc(OC)c(OC)c4)c3)n1)[C@H](CCO)N(S(=O)C(C)(C)C)C2 (stereo partly specified) | -2 | . | . | . | . | . | .
NC(=NCc1ccco1)NC(=O)c1ccccc1 | 3 | -2 | -1 | 0 | -16 | 15 | .
Oc1ccccc1CNc1ccc(Br)cn1 | -8 | -7 | -4 | 18* | 10 | 5 | 26
Cc1ccc2nc(-c3cccc(S(=O)(=O)N(C)C)c3)cn2c1 | -5 | -14 | -9 | -1 | 50 | -6 | .
CC(C)C[C@@H](CNCC(=O)[C@H](CC(=O)O)NC(=O)c1[nH]cnc1C(=O)N[C@H](CN)CC(C)C)NC(=O)c1nc[nH]c1C(=O)N[C@@H](Cc1ccccc1)C(=O)O | 8 | -5 | 12 | . | 10 | . | .
COc1ccc(C/C(N)=N/OC(=O)c2cccc([N+](=O)[O-])c2)cc1 | -19 | 19 | -3 | 18* | -2 | -56 | 19
CCCCn1nnnc1C1(C)CCC(=O)N1Cc1cccnc1 (stereo unspecified) | -2 | . | . | . | . | . | .
COc1ccc(/C(N)=N/OC(=O)c2ccc([N+](=O)[O-])c(C)c2)cc1OC | -13 | 10 | -13 | 11* | 6 | -14 | 10
CCC(=O)c1ccc(OCC(=O)Nc2nc(-c3cccnc3)cs2)cc1 | -7 | 3 | -6 | 9 | 12 | -1 | .
SMILES | CXCR6 block | Beta2AR agonist | CCR6 antagonist | APJ ag | PfG6PD inh | APJ antag | APJ ag conf
Cc1ccc(C(=O)N2CCN(c3ncnc4c3cnn4-c3ccccc3)CC2)cc1 | -9 | 9 | . | 32* | . | -20 | -2
N=c1c(C(=O)NC2CCCCC2)cc2c(=O)n3ccccc3nc2n1CCc1ccccc1 | 2 | 4 | 19 | 20* | -4 | -8 | -2
Cc1nn(Cc2ccc(Cl)cc2)c(C)c1NC(=O)c1cc(C(C)C)on1 | -8 | 9 | 7 | 5 | -6 | 16 | .
Clc1cccc(Cl)c1CSc1nnc(-c2ccncc2)s1 | -8 | 7 | -17 | 70* | 23 | -18 | 27
Cc1ccc(C(=O)NCCNS(C)(=O)=O)cc1 | 4 | 2 | 12 | -2 | -21 | -16 | .
C=CCSc1nc(O)c(CC)c(=O)n1C(C)CC (stereo unspecified) | -1 | 5 | -17 | 76* | 8 | 2 | 49*
Cc1ccsc1/C=N/NC(=O)c1nnn(-c2nonc2N)c1-c1ccccc1 | -4 | -18 | -1 | -1 | 29 | 15 | .
CCOC(=O)c1ccc(NC(=O)c2cccc(S(=O)(=O)N3CCOCC3)c2)cc1 | -26 | 18 | 1 | 14* | 18 | -20 | 17
Cc1ccccc1CN(C)C[C@H]1OCc2cnnn2CCCC(=O)N([C@@H](C)CO)C[C@@H]1C | -2 | . | . | . | -14 | . | .
Cc1cc(C)c2c(n1)sc1c(N3CCN(C)CC3)ncnc12 | 2 | -9 | 3 | -2 | 43 | 7 | .
CCOc1ccc(-c2c(C(=O)N/N=C/c3ccc(O)cc3)nnn2-c2nonc2N)cc1 | 1 | -9 | -2 | -4 | 0 | 5 | .
COc1cccc(N2CCN(c3ncnc4c3cnn4-c3ccc(C)cc3C)CC2)c1 | -4 | 40 | -7 | 16* | 24 | -58 | 34
Cc1csc(=Nc2c(C)n(C)n(-c3ccccc3)c2=O)n1Cc1ccccc1 | 8 | 8 | 10 | -5 | -9 | 7 | .
CC(CCc1ccccc1)NC(=O)CCNC(=O)c1ccccc1Cl (stereo unspecified) | 6 | -7 | 6 | -1 | -7 | 0 | .
CCOc1ccc(N2CC(C(=O)Nc3ccccc3C(=O)NC3CC3)CC2=O)cc1 (stereo unspecified) | -7 | 6 | 13 | -3 | -2 | -7 | .
O=C(Nc1ccc(N2CCN(C(=O)c3cccs3)CC2)cc1)c1ccc([N+](=O)[O-])o1 | 0 | 23 | . | 29* | . | -94 | 6
CCOC(=O)C1CCN(C(=O)CSc2nnc(-c3ccco3)n2-c2ccccc2)CC1 | 5 | 9 | -5 | -6 | 0 | -19 | .
Fc1ccc(Oc2nc(-c3ccccc3)nnc2C(F)(F)F)cc1 | 30 | 6 | 30 | -1 | -8 | -2 | .
Cc1c(C(=O)Nc2ccc3c(c2)OCCO3)sc2nc(-c3ccccc3)cn12 | 4 | 19 | -1 | 10 | 58 | 3 | .
